From ChEMBL document CHEMBL4028903 (J Med Chem, 2017)
Converted amounts (≈) assume the structure as drawn. The source made the active and inactive calls. No cut-off for these calls is given here.

Assays:
[1] = Solubility of the compound in fasted state simulated intestinal fluid at pH 6.8; type: physicochemical
[2] = Dissociation constant, pKa of compound; type: physicochemical
[3] = Volume of distribution at steady state in rat at 3 mg/kg, iv by LC-MS/MS analysis; type: ADME, organism-based; conditions: in vivo, read-out: Vdss
Outline: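 Rats were dosed IV as a solution in 75% PEG300:25% D5W, or orally as a suspension in 0.5% methylcellulose, 0.5% Tween80 and 99% water.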

Rattus norvegicus [4] = assay: In vivo agonist activity at FXR in po dosed Sprague-Dawley rat assessed as induction of BSEP mRNA level in liver administered as single dose after 7 hrs post dose by qPCR analysis; type: functional, organism-based
Rattus norvegicus [5] = assay: In vivo agonist activity at FXR in Sprague-Dawley rat assessed as induction of SHP mRNA level in liver at 0.3 mg/kg, po qd for 14 days measured 7 hrs post last dose on day 14 by qPCR analysis; type: functional, organism-based
Rattus norvegicus [6] = assay: In vivo agonist activity at FXR in Sprague-Dawley rat assessed as downregulation of CYP8B1 mRNA level in liver at >0.03 mg/kg, po qd for 14 days measured 7 hrs post last dose on day 14 by qPCR analysis; type: functional, organism-based
Rattus norvegicus [7] = assay: In vivo agonist activity at FXR in Sprague-Dawley rat assessed as induction of SHP mRNA level in ileum at 0.01 mg/kg, po qd for 14 days measured 7 hrs post last dose on day 14 by qPCR analysis; type: functional, organism-based
Rattus norvegicus [8] = assay: In vivo agonist activity at FXR in Sprague-Dawley rat assessed as induction of FGF15 mRNA level in ileum at 0.01 mg/kg, po qd for 14 days measured 7 hrs post last dose on day 14 by qPCR analysis; type: functional, organism-based
Rattus norvegicus [9] = assay: In vivo agonist activity at FXR in po dosed Sprague-Dawley rat assessed as induction of SHP mRNA level in liver administered once daily for 14 days measured 7 hrs post last dose on day 14 by qPCR analysis; type: functional
Rattus norvegicus [10] = assay: In vivo agonist activity at FXR in po dosed Sprague-Dawley rat assessed as reduction in serum triglyceride level administered once daily for 14 days measured 24 hrs post last dose; type: functional, organism-based
[11] = Drug uptake in Sprague-Dawley rat plasma at 1 mg/kg, po qd administered via gavage measured 1 hr post last dose on day 14 by LC-MS/MS analysis; type: ADME, organism-based
[12] = Drug uptake in Sprague-Dawley rat liver at 0.3 mg/kg, po qd administered via gavage measured 7 hrs post last dose on day 14 by LC-MS/MS analysis; type: ADME, organism-based; conditions: read-out: Drug uptake
Outline: (§1)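 Drug concentration in liver was quantified from tissue homogenates, so these are total levels. Unbound liver concentration was not determined.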

[13] = Drug uptake in Sprague-Dawley rat liver at 0.3 mg/kg, po qd administered via gavage measured 1 hr post last dose on day 14 by LC-MS/MS analysis; type: ADME, organism-based; conditions: read-out: Drug uptake; outline: as §1
[14] = Drug uptake in Sprague-Dawley rat liver at 0.03 mg/kg, po qd administered via gavage measured 7 hrs post last dose on day 14 by LC-MS/MS analysis; type: ADME, organism-based; conditions: read-out: Drug uptake; outline: as §1
[15] = Drug uptake in Sprague-Dawley rat plasma at 0.03 mg/kg, po qd administered via gavage measured 7 hrs post last dose on day 14 by LC-MS/MS analysis; type: ADME, organism-based
[16] = Drug uptake in Sprague-Dawley rat plasma at 0.01 mg/kg, po qd administered via gavage measured 1 hr post last dose on day 14 by LC-MS/MS analysis; type: ADME, organism-based
Rattus norvegicus [17] = assay: Dose normalized AUC (0 to 24 hrs) in Sprague-Dawley rat at 3 mg/kg, po qd administered via gavage measured on day 1 by LC-MS/MS analysis; type: ADME, organism-based; conditions: in vivo
Rattus norvegicus [18] = assay: Dose normalized AUC (0 to 24 hrs) in Sprague-Dawley rat at 1 mg/kg, po qd administered via gavage measured on day 11 by LC-MS/MS analysis; type: ADME, organism-based; conditions: in vivo
Rattus norvegicus [19] = assay: Dose normalized AUC (0 to 24 hrs) in Sprague-Dawley rat at 0.03 mg/kg, po qd administered via gavage measured on day 1 by LC-MS/MS analysis; type: ADME, organism-based; conditions: in vivo
Rattus norvegicus [20] = assay: Dose normalized AUC (0 to 24 hrs) in Sprague-Dawley rat at 0.01 mg/kg, po qd administered via gavage measured on day 1 by LC-MS/MS analysis; type: ADME, organism-based; conditions: in vivo
Rattus norvegicus [21] = assay: Dose normalized AUC (0 to 24 hrs) in Sprague-Dawley rat at 0.003 mg/kg, po qd administered via gavage measured on day 1 by LC-MS/MS analysis; type: ADME, organism-based; conditions: in vivo
[22] = AUC (0 to 24 hrs) in Sprague-Dawley rat at 3 mg/kg, po qd administered via gavage measured on day 1 by LC-MS/MS analysis; type: ADME, organism-based; set-up: time < 24 hr, dose 3 mg/kg, route oral; conditions: in vivo
[23] = AUC (0 to 24 hrs) in Sprague-Dawley rat at 1 mg/kg, po qd administered via gavage measured on day 1 by LC-MS/MS analysis; type: ADME, organism-based; set-up: dose 1 mg/kg, time < 24 hr, route oral; conditions: in vivo
[24] = AUC (0 to 24 hrs) in Sprague-Dawley rat at 0.003 mg/kg, po qd administered via gavage measured on day 11 by LC-MS/MS analysis; type: ADME, organism-based; set-up: time < 24 hr, dose 0.003 mg/kg, route oral; conditions: in vivo
[25] = AUC (0 to 24 hrs) in Sprague-Dawley rat at 0.003 mg/kg, po qd administered via gavage measured on day 1 by LC-MS/MS analysis; type: ADME, organism-based; set-up: time < 24 hr, dose 0.003 mg/kg, route oral; conditions: in vivo
[26] = Cmax in Sprague-Dawley rat at 3 mg/kg, po qd administered via gavage measured on day 11 by LC-MS/MS analysis; type: ADME, organism-based; set-up: dose 3 mg/kg, route oral; conditions: in vivo
[27] = Cmax in Sprague-Dawley rat at 0.1 mg/kg, po qd administered via gavage measured on day 1 by LC-MS/MS analysis; type: ADME, organism-based; set-up: dose 0.1 mg/kg, route oral; conditions: in vivo
[28] = Cmax in Sprague-Dawley rat at 0.01 mg/kg, po qd administered via gavage measured on day 1 by LC-MS/MS analysis; type: ADME, organism-based; set-up: dose 0.01 mg/kg, route oral; conditions: in vivo
[29] = Half life in mouse at 5 mg/kg, iv by LC-MS/MS analysis; type: ADME, organism-based; conditions: in vivo
Outline: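 Single IV dose given as a solution. Mouse and rat received it in 75% PEG300:25% D5W. Dog received it in 20% PEG300, 5% solutol and 75% carbonate buffer pH = 8. Plasma was sampled for PK parameters.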

[30] = Drug uptake in Sprague-Dawley rat liver at 1 mg/kg, po qd administered via gavage measured 7 hrs post last dose on day 14 by LC-MS/MS analysis; type: ADME, organism-based; conditions: read-out: Drug uptake; outline: as §1
[31] = Drug uptake in Sprague-Dawley rat plasma at 3 mg/kg, po qd administered via gavage measured 7 hrs post last dose on day 14 by LC-MS/MS analysis; type: ADME, organism-based
Canis familiaris = assay: Drug metabolism in dog assessed as glycine conjugated metabolite formation at 0.5 mg/kg, iv or 2 mg/kg, po administered via gavage by LC-MS/MS analysis; type: ADME, organism-based, Canis lupus familiaris; conditions: in vivo
Outline: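 Plasma samples were taken from the dog PK studies. The IV solution was 20% PEG300, 5% solutol and 75% carbonate buffer pH = 8. The PO suspension was 0.5% methylcellulose, 0.5% Tween80 and 99% water. Samples were screened for taurine- and glycine-conjugated metabolites and for the acylglucuronide.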

Rattus norvegicus [32] = assay: In vivo agonist activity at FXR in po dosed Sprague-Dawley rat assessed as induction of BSEP mRNA level in liver administered as single dose measured 7 hrs post dose by qPCR analysis

For `O=C(O)c1cc(F)c2nc(N3C4CCC3CC(OCc3c(-c5ccccc5OC(F)(F)F)noc3C3CC3)C4)sc2c1` (stereo not drawn), which solubility [1] is on record?
Its solubility is 600 µM (≈ 362 µg/mL).

And the pKa [2]?
Its pKa is 4.

What about the Vd [3] of the same molecule?
Its Vd is 0.72 L/kg.

What about the Activity (Rattus norvegicus [4]) of the same molecule?
The Activity was “Dose-dependent effect”.

And the Activity (Rattus norvegicus [5])?
The Activity was “Active”.

What about the Activity (Rattus norvegicus [6]) of the same molecule?
The Activity was “Active”.

And the Activity (Rattus norvegicus [7])?
The Activity was “Active”.

And the Activity (Rattus norvegicus [8])?
Its Activity is “Active”.

What about the ED50 (Rattus norvegicus [9]) of the same molecule?
The ED50 was 0.02 mg/kg.

What about the Activity (Rattus norvegicus [10]) of the same molecule?
Its Activity is “Dose-dependent effect”.

What about the concentration at 1 h [11] of the same molecule?
Its concentration at 1 h is 16.4 nM.

What about the concentration at 7 h [12] of the same molecule?
The concentration at 7 h was 92.8 nM.

What about the concentration at 1 h [13] of the same molecule?
Its concentration at 1 h is 84.5 nM.

And the concentration at 7 h [14]?
The concentration at 7 h was 9.74 nM.

What about the concentration at 7 h [15] of the same molecule?
Its concentration at 7 h is 1.16 nM.

What about the concentration at 1 h [16] of the same molecule?
Its concentration at 1 h is 0.37 nM.

And the AUC/dose (Rattus norvegicus [17])?
Its AUC/dose is 448 nM·h.

What about the AUC/dose (Rattus norvegicus [18]) of the same molecule?
The AUC/dose was 562 nM·h.

What about the AUC/dose (Rattus norvegicus [19]) of the same molecule?
The AUC/dose was 503 nM·h.

What about the AUC/dose (Rattus norvegicus [20]) of the same molecule?
The AUC/dose was 443 nM·h.

And the AUC/dose (Rattus norvegicus [21])?
Its AUC/dose is 668 nM·h.

What about the AUC(0-t) at 24 h [22] of the same molecule?
The AUC(0-t) at 24 h was 1.34 µM·h.

And the AUC(0-t) at 24 h [23]?
Its AUC(0-t) at 24 h is 0.461 µM·h.

What about the AUC at 24 h [24] of the same molecule?
Its AUC at 24 h is 0.002 µM·h.

And the AUC(0-t) at 24 h [25]?
The AUC(0-t) at 24 h was 0.002 µM·h.

What about the Cmax [26] of the same molecule?
Its Cmax is 127 nM.

What about the Cmax [27] of the same molecule?
Its Cmax is 4.6 nM.

What about the Cmax [28] of the same molecule?
The Cmax was 0.44 nM.

And the half-life [29]?
Its half-life is 2.6 h.

What about the concentration at 7 h [30] of the same molecule?
The concentration at 7 h was 230 nM.

What about the concentration at 7 h [31] of the same molecule?
Its concentration at 7 h is 115 nM.

And the Drug metabolism (Canis familiaris)?
The Drug metabolism was “Metabolite_Notdetected”.

What about the Activity (Rattus norvegicus [32]) of the same molecule?
Its Activity is “Dose-dependent effect”.
